Tests used:
Type in all cases: functional
Cavia porcellus [1] = test: Antitussive activity in guinea pig assessed as inhibition of citric acid-induced coughing at 0.25 umol, intracerebroventricularly administered as single dose after 3 mins relative to control
Summary of the method: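 Unrestrained conscious Dunkin-Hartley guinea pigs with a 22-gauge guide cannula in the lateral ventricle, placed stereotaxically under anaesthesia, recovered 4 days. Single icv dose in 10 µL of Tween 80/saline (5:95). 3 min later, 8-min 0.5 M citric acid aerosol (0.5 mL/min) in an airtight chamber. Cough sounds recorded and episodes counted. % inhibition vs vehicle group; one-way ANOVA with Bonferroni tests.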

Cavia porcellus [2] = test: Antitussive activity in guinea pig assessed as inhibition of citric acid-induced coughing at 0.26 mmol/kg, po administered as single dose after 30 mins; design: scale not given: the % may be the effect or the level left
Summary of the method: (§1)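 Unrestrained conscious Dunkin-Hartley guinea pigs, randomised, given a single oral dose of 100 mg/kg in Tween 80/saline (5:95). 30 min later, 8-min 0.5 M citric acid aerosol (0.5 mL/min) in an airtight chamber. Cough episodes counted from recorded sounds. % inhibition vs vehicle group (n = 4-8); ANOVA with Bonferroni tests.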

Cavia porcellus [3] = test: Antitussive activity in guinea pig assessed as inhibition of citric acid-induced coughing at 0.26 mmol/kg, ip administered as single dose after 30 mins; settings: 0.5 h
Summary of the method: (§2)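 Unrestrained conscious Dunkin-Hartley guinea pigs, randomised, given a single ip dose in DMSO. 30 min later, 8-min 0.5 M citric acid aerosol (0.5 mL/min) in an airtight chamber. Cough sounds recorded and episodes counted. % inhibition vs vehicle group (n = 4-8); one-way ANOVA with Bonferroni tests.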

Cavia porcellus [4] = test: Antitussive activity in guinea pig assessed as inhibition of citric acid-induced coughing at 0.33 mmol/kg, ip administered as single dose after 30 mins; settings: 0.5 h; summary of the method: as §2
Cavia porcellus [5] = test: Antitussive activity in guinea pig assessed as inhibition of citric acid-induced coughing at 0.33 mmol/kg, po administered as single dose after 30 mins; design: scale not given: the % may be the effect or the level left; summary of the method: as §1

Row | SMILES | inhibition (INH) (Cavia porcellus [1]) | Activity (Cavia porcellus [2]) | inhibition in vivo at 260 µmol/kg (Cavia porcellus [3]) | inhibition in vivo at 330 µmol/kg (Cavia porcellus [4]) | Activity (Cavia porcellus [5])
1 | CC[C@H]1[C@H]2[C@@H](CCCN3[C@H]2CC[C@H]3[C@@H]2C[C@H](C)C(=O)O2)O[C@]12C=C(C)C(=O)O2 [STEMONININE] | 10% | 70% | 90% |  | 
2 | CC[C@H]1[C@H]2[C@@H](CCCN3C(=O)CC[C@@H]23)O[C@]12C=C(C)C(=O)O2 [STEMONINOAMIDE] | 10% |  |  | 90% | 70%
3 | CC[C@H]1[C@H]2[C@@H](CCCN3C([C@@H]4C[C@H](C)C(=O)O4)=CC(=O)[C@@]23OC)O[C@]12C=C(C)C(=O)O2 | 10% |  |  |  | 
4 | CC[C@H]1[C@H]2[C@@H](CCCN3C([C@@H]4C[C@H](C)C(=O)O4)=CC(=O)[C@@]23O)O[C@]12C=C(C)C(=O)O2 [STEMOENONINE] | 10% |  |  |  | 

— ChEMBL document CHEMBL1157387, “Antitussive stemoninine alkaloids from the roots of Stemona tuberosa” (2008)
